Data taken from ChEMBL document CHEMBL1212853, “New chloro,fluorobenzylindole derivatives as integrase strand-transfer inhibitors (INSTIs) and their mode of action” (Bioorg Med Chem, 2010).
pEC50, pIC50: −log10 of the molar value.

What was measured:
[1] = test system: Human immunodeficiency virus 1; assay: Antiviral activity against HIV1 infected in human MT4 cells assessed as inhibition of virus-induced cytopathic effect; assay type: functional, organism-based; conditions: Human immunodeficiency virus 1, MT4
In short: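 MT-4/MTT assay: MT-4 cells were infected with 100–300 CCID50 of an HIV-1 IIIB stock, titrated on MT-4 cells, in the presence of fivefold serial compound dilutions. Cell protection from virus-induced cytopathic effect was read spectrophotometrically as MTT reduction to formazan by viable cells. EC50 is the concentration giving 50% protection. Averages ± SD.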

MT4 = assay: Cytotoxicity against human MT4 cells by MTT assay; assay type: cell-based
In short: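 Run in parallel with the antiviral MT-4/MTT assay, using fivefold serial compound dilutions. Viability was read spectrophotometrically as MTT reduction to formazan by mitochondrial dehydrogenase. CC50 is the concentration reducing MT-4 viability by 50%. Averages ± SD.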

[2] = Selectivity index, ratio of CC50 for human MT4 cells to EC50 for HIV1 cells; assay type: toxicity, cell-based; conditions: read-out: Selectivity Index
In short: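 MT-4/MTT assay in human MT-4 lymphocytes. Cells were infected with 100–300 CCID50 of HIV-1 strain IIIB, titrated on MT-4 cells, in the presence of fivefold serial compound dilutions. Viability was read spectrophotometrically as MTT reduced to formazan. EC50 is 50% protection against virus-induced cytopathic effect; CC50 was determined in parallel. SI is calculated as CC50/EC50.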

[3] = molecular target: T1, Human immunodeficiency virus type 1 integrase (Human immunodeficiency virus 1, UniProt Q7ZJM1)
T1 sequence (Q7ZJM1 whole entry): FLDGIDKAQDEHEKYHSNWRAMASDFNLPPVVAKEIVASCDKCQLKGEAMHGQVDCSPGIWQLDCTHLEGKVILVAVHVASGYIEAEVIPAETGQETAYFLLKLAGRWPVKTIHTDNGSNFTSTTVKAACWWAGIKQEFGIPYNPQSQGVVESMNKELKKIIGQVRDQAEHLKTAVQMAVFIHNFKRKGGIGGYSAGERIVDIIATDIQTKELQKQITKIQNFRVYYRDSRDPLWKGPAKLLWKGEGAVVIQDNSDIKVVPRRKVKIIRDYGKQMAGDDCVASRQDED

[4] = molecular target: T1, Human immunodeficiency virus type 1 integrase; remark: listed apart in the source

| SMILES | pEC50 [1] | pEC50 (MT4) | selectivity ratio [2] | pIC50 [3] | pIC50 [4] |
| --- | --- | --- | --- | --- | --- |
| COc1cccc2c1c(C(=O)/C=C(\O)C(=O)O)cn2Cc1cccc(Cl)c1 | 6.19 | 4.52 | 47 | 6.89 | 7.52 |
| COc1cccc2c1c(C(=O)/C=C(\O)C(=O)O)cn2Cc1ccc(Cl)cc1 | 4.69 | 4.48 | 2 | 5.99 | 6.23 |
| COc1cccc2c1c(C(=O)/C=C(\O)C(=O)O)cn2Cc1cccc(F)c1Cl | 6.44 | 5.19 | 18 | 5.28 | 4.89 |
| COc1cccc2c1c(C(=O)/C=C(\O)C(=O)O)cn2Cc1ccc(F)cc1Cl | 5.37 | 4.33 | 11 | 6.27 | 7.22 |
| COc1cccc2c1c(C(=O)/C=C(\O)C(=O)O)cn2Cc1cc(F)ccc1Cl | 5.48 | 4.58 | 8 | 6.38 | 6.57 |
| COc1cccc2c1c(C(=O)/C=C(\O)C(=O)O)cn2Cc1c(F)cccc1Cl | 6.25 | 4.21 | 111 | 6.28 | 6.89 |
| COc1cccc2c1c(C(=O)/C=C(\O)C(=O)O)cn2Cc1cccc(Cl)c1F | 6.37 | 4.83 | 35 | 6.13 | 7.52 |
| COc1cccc2c1c(C(=O)/C=C(\O)C(=O)O)cn2Cc1ccc(F)c(Cl)c1 | 6.37 | 4.50 | 74 | 7.40 | 6.92 |
| COc1cccc2c1c(C(=O)/C=C(\O)C(=O)O)cn2Cc1cc(F)cc(Cl)c1 | 6.28 | 4.49 | 62 | 6.62 | 6.60 |
| COc1cccc2c1c(C(=O)/C=C(\O)C(=O)O)cn2Cc1cc(Cl)ccc1F | 5.38 | 4.97 | 3 | 6.49 | 7.05 |
| COc1cccc2c1c(C(=O)/C=C(\O)C(=O)O)cn2Cc1ccc(Cl)cc1F | < 4.65 | 4.64 | < 1 | 5.60 | 5.26 |
| COc1cccc2c1c(C(=O)/C=C(\O)C(=O)O)cn2Cc1ccc(Cl)c(F)c1 | < 4.63 | 4.63 | < 1 | 5.48 | 5.34 |
| CCOC(=O)/C(O)=C/C(=O)c1cn(Cc2ccccc2Cl)c2cccc(OC)c12 | 5.60 | 4.46 | 14 | 4.88 | 6.14 |
| CCOC(=O)/C(O)=C/C(=O)c1cn(Cc2cccc(Cl)c2)c2cccc(OC)c12 | 5.49 | 4.28 | 17 | 5.32 | 5.54 |
| CCOC(=O)/C(O)=C/C(=O)c1cn(Cc2ccc(Cl)cc2)c2cccc(OC)c12 | 4.38 | 4.38 | 1 | 5.24 | 5.08 |
| CCOC(=O)/C(O)=C/C(=O)c1cn(Cc2cccc(F)c2Cl)c2cccc(OC)c12 | 5.60 | 4.73 | 7 | 5.86 | 5.04 |
| CCOC(=O)/C(O)=C/C(=O)c1cn(Cc2ccc(F)cc2Cl)c2cccc(OC)c12 | 5.39 | 4.29 | 13 | 5.76 | 5.59 |
| CCOC(=O)/C(O)=C/C(=O)c1cn(Cc2cc(F)ccc2Cl)c2cccc(OC)c12 | 4.79 | 4.40 | 3 | 5.57 | 5.53 |
| CCOC(=O)/C(O)=C/C(=O)c1cn(Cc2c(F)cccc2Cl)c2cccc(OC)c12 | 5.33 | 4.60 | 5 | 5.54 | 5.92 |
| CCOC(=O)/C(O)=C/C(=O)c1cn(Cc2cccc(Cl)c2F)c2cccc(OC)c12 | 5.64 | 4.33 | 20 | 5.86 | 6.13 |
| CCOC(=O)/C(O)=C/C(=O)c1cn(Cc2ccc(F)c(Cl)c2)c2cccc(OC)c12 | 5.73 | 4.31 | 26 | 6.44 | 7.15 |
| CCOC(=O)/C(O)=C/C(=O)c1cn(Cc2cc(F)cc(Cl)c2)c2cccc(OC)c12 | 5.37 | 4.24 | 14 | 5.89 | 5.50 |
| CCOC(=O)/C(O)=C/C(=O)c1cn(Cc2cc(Cl)ccc2F)c2cccc(OC)c12 | 4.74 | 4.74 | 1 | 5.79 | 6.05 |
| CCOC(=O)/C(O)=C/C(=O)c1cn(Cc2ccc(Cl)cc2F)c2cccc(OC)c12 | < 4.77 | 4.77 | < 1 | 5.94 | 5.48 |
| CCOC(=O)/C(O)=C/C(=O)c1cn(Cc2ccc(Cl)c(F)c2)c2cccc(OC)c12 | < 4.20 | 4.20 | < 1 | 5.30 | 4.69 |
| COc1cccc2c1c(C(=O)/C=C(\O)C(=O)O)cn2Cc1ccccc1Cl | 6.38 | 4.57 | 64 | 6.15 | 6.28 |
| COc1cc2c(cc1Cc1cccc(Cl)c1F)c(=O)c(C(=O)O)cn2[C@H](CO)C(C)C | – | 5.67 | – | – | – |
| Cc1nnc(C(=O)NC(C)(C)c2nc(C(=O)NCc3ccc(F)cc3)c(O)c(=O)n2C)o1 | – | < 4.74 | – | – | – |
| COc1cccc2c1c(C(=O)/C=C(\O)C(=O)O)cn2Cc1ccc(F)cc1 | – | 4.39 | 70 | – | – |
